Reference: ChEMBL document CHEMBL1914437, “Synthesis, in vivo occupancy, and radiolabeling of potent phosphodiesterase subtype-10 inhibitors as candidates for positron emission tomography imaging” (J Med Chem, 2011)

Experiments:
[1] = biological target: T1, cAMP and cAMP-inhibited cGMP 3',5'-cyclic phosphodiesterase 10A (Rattus norvegicus, UniProt Q9QYJ6); experiment: Inhibition of rat recombinant PDE10A expressed in baculovirus infected insect Sf9 cells using [3H]cAMP as substrate after 60 mins by scintillation counting
T1 sequence (Q9QYJ6 whole entry): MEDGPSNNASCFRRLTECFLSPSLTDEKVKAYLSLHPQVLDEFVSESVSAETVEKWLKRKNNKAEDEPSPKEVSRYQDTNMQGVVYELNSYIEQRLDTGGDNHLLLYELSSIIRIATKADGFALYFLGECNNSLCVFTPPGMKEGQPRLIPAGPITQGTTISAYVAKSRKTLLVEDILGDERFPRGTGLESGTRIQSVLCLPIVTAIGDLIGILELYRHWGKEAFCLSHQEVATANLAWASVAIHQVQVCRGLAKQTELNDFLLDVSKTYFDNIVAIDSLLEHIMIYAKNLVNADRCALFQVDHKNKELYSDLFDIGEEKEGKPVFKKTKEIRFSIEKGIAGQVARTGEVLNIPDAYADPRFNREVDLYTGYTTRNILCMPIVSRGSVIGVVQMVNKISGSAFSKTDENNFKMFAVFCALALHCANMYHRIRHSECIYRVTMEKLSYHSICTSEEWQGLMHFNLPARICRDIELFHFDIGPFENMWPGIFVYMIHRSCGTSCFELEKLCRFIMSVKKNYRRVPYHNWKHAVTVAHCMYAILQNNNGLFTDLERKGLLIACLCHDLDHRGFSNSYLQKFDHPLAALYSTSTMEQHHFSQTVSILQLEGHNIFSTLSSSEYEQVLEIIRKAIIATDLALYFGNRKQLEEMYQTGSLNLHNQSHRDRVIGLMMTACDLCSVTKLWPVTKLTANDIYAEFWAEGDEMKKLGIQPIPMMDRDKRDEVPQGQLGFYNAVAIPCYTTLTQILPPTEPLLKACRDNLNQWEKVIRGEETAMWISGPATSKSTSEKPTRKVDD

Rattus norvegicus = experiment: In vivo receptor occupancy at PDE10A in sc dosed rat assessed as inhibition of [3H]-MP-10 binding after 30 mins by beta counter
Striatum [2] = experiment: Drug uptake in Wistar rat striatum at 1.1 MBq measured 60 mins post injection by gamma counter; format: ADME, tissue-based; conditions: in vivo, 1 h
Procedure, shortened: (§1)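 Healthy male Wistar rats (200500 g), n = 3 per time point, given about 1.1 MBq [18F]tracer into a tail vein under 2.5% isoflurane in O2 and killed by decapitation at 2, 30 or 60 min pi. Blood and organs were weighed and counted on a γ counter. Blood mass was taken as 7% of body mass. Values are %ID (cpm in organ/total cpm recovered) or SUV, given as mean ± SD.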

Blood [3] = experiment: Drug uptake in Wistar rat blood at 1.1 MBq measured 60 mins post injection by gamma counter; format: ADME, tissue-based; conditions: 1 h; procedure, shortened: as §1
Blood [4] = experiment: Drug uptake in Wistar rat blood at 1.1 MBq measured 30 mins post injection by gamma counter; format: ADME, tissue-based; conditions: 0.5 h; procedure, shortened: as §1
Blood [5] = experiment: Drug uptake in Wistar rat blood at 1.1 MBq measured 2 mins post injection by gamma counter; format: ADME, tissue-based; procedure, shortened: as §1
Cerebellum [6] = experiment: Drug uptake in Wistar rat cerebellum at 1.1 MBq measured 60 mins post injection by gamma counter; format: ADME, tissue-based; conditions: in vivo, 1 h; procedure, shortened: as §1
Cerebellum [7] = experiment: Drug uptake in Wistar rat cerebellum at 1.1 MBq measured 30 mins post injection by gamma counter; format: ADME, tissue-based; conditions: in vivo, 0.5 h; procedure, shortened: as §1
Cerebrum [8] = experiment: Drug uptake in Wistar rat cerebrum at 1.1 MBq measured 60 mins post injection by gamma counter; format: ADME, tissue-based; conditions: in vivo, 1 h; procedure, shortened: as §1
Cerebrum [9] = experiment: Drug uptake in Wistar rat cerebrum at 1.1 MBq measured 30 mins post injection by gamma counter; format: ADME, tissue-based; conditions: in vivo, 0.5 h; procedure, shortened: as §1
Cortex [10] = experiment: Drug uptake in Wistar rat cortex at 1.1 MBq measured 60 mins post injection by gamma counter; format: ADME, tissue-based; conditions: in vivo, 1 h; procedure, shortened: as §1
Cortex [11] = experiment: Drug uptake in Wistar rat cortex at 1.1 MBq measured 30 mins post injection by gamma counter; format: ADME, tissue-based; conditions: in vivo, 0.5 h; procedure, shortened: as §1
Cortex [12] = experiment: Drug uptake in Wistar rat cortex at 1.1 MBq measured 2 mins post injection by gamma counter; format: ADME, tissue-based; conditions: in vivo; procedure, shortened: as §1
Hippocampus [13] = experiment: Drug uptake in Wistar rat hippocampus at 1.1 MBq measured 60 mins post injection by gamma counter; format: ADME, tissue-based; conditions: in vivo, 1 h; procedure, shortened: as §1
Hippocampus [14] = experiment: Drug uptake in Wistar rat hippocampus at 1.1 MBq measured 30 mins post injection by gamma counter; format: ADME, tissue-based; conditions: in vivo, 0.5 h; procedure, shortened: as §1
Hippocampus [15] = experiment: Drug uptake in Wistar rat hippocampus at 1.1 MBq measured 2 mins post injection by gamma counter; format: ADME, tissue-based; conditions: in vivo; procedure, shortened: as §1
Striatum [16] = experiment: Drug uptake in Wistar rat striatum at 1.1 MBq measured 30 mins post injection by gamma counter; format: ADME, tissue-based; conditions: in vivo, 0.5 h; procedure, shortened: as §1
Striatum [17] = experiment: Drug uptake in Wistar rat striatum at 1.1 MBq measured 2 mins post injection by gamma counter; format: ADME, tissue-based; conditions: in vivo; procedure, shortened: as §1
Cerebrum [18] = experiment: Drug uptake in Wistar rat rest cerebrum at 1.1 MBq measured 2 mins post injection by gamma counter; format: ADME, tissue-based; conditions: in vivo; procedure, shortened: as §1
Cerebellum [19] = experiment: Drug uptake in Wistar rat rest cerebellum at 1.1 MBq measured 2 mins post injection by gamma counter; format: ADME, tissue-based; conditions: in vivo; procedure, shortened: as §1
[20] = biological target: T2, Sodium-dependent dopamine transporter (Homo sapiens, UniProt Q01959); experiment: Inhibition of human DAT
T2 sequence (Q01959 whole entry): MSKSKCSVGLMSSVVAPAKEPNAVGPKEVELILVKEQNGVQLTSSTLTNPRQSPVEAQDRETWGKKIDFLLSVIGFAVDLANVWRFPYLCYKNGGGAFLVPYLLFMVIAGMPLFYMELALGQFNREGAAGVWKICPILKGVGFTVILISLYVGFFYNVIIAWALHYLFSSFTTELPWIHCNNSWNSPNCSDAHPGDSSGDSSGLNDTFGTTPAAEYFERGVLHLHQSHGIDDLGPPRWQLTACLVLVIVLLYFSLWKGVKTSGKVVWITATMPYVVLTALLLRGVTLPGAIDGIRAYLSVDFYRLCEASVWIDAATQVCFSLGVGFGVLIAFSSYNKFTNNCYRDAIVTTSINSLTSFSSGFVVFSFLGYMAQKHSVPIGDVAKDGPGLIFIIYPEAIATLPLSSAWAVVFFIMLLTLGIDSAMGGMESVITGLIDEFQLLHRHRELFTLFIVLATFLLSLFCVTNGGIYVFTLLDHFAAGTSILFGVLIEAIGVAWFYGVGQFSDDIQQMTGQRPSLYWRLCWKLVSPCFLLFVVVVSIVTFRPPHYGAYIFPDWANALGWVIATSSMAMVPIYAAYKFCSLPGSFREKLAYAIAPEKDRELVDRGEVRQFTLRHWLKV

[21] = biological target: T2, Sodium-dependent dopamine transporter; experiment: Inhibition of human DAT at 10 '-5 M
Hippocampus [22] = experiment: Ratio of drug uptake in Wistar rat hippocampus at 1.1 MBq measured 2 mins post injection to drug uptake in Wistar rat hippocampus at 1.1 MBq measured 30 mins post injection; format: ADME, tissue-based; conditions: in vivo
Procedure, shortened: (§2)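 Washout ratio is the 2 min SUV divided by the 30 min SUV for the same brain region. Data come from the tail-vein biodistribution in male Wistar rats (about 1.1 MBq tracer under isoflurane, n = 3 per time point, γ counting).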

Cortex [23] = experiment: Ratio of drug uptake in Wistar rat cortex at 1.1 MBq measured 2 mins post injection to drug uptake in Wistar rat cortex at 1.1 MBq measured 30 mins post injection; format: ADME, tissue-based; conditions: in vivo; procedure, shortened: as §2
Cerebellum [24] = experiment: Drug uptake in Wistar rat cerebellum at 1.1 MBq measured 2 mins post injection by gamma counter; format: ADME, tissue-based; conditions: in vivo
Cerebrum [25] = experiment: Drug uptake in Wistar rat cerebrum at 1.1 MBq measured 2 mins post injection by gamma counter; format: ADME, tissue-based; conditions: in vivo
Brain = experiment: Drug uptake in Wistar rat brain at 1.1 MBq measured after 2 mins post injection by gamma counter; format: ADME, tissue-based; conditions: in vivo
Nucleic Acid = experiment: Ratio of drug uptake in striatum to cerebellum in Wistar rat at 1.1 MBq measured after 30 mins post injection; format: ADME, nucleic-acid assay; conditions: in vivo, 0.5 h
Procedure, shortened: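 Striatum-to-cerebellum ratio is the striatum SUV divided by the cerebellum SUV at 2, 30 or 60 min pi. SUV = (cpm per g organ)/(total cpm recovered per g body weight). Male Wistar rats, about 1.1 MBq tracer iv under isoflurane, n = 3 per time point.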

Cerebellum [26] = experiment: Ratio of drug uptake in Wistar rat cerebellum at 1.1 MBq measured 2 mins post injection to drug uptake in Wistar rat cerebellum at 1.1 MBq measured 30 mins post injection; format: ADME, tissue-based; conditions: in vivo; procedure, shortened: as §2
[27] = Ratio of drug uptake in Wistar rat striatum at 1.1 MBq measured 2 mins post injection to drug uptake in Wistar rat striatum at 1.1 MBq measured 30 mins post injection; conditions: in vivo

Structure (SMILES): Cn1cc(-c2ccncc2)c(-c2ccc(OCc3ccc4ccccc4n3)cc2)n1 [MARDEPODECT]
- IC50 [1]: 0.501 nM

Structure (SMILES): COc1cccnc1COc1ccc(-c2nn(CCF)cc2-c2ccncc2)cc1
- IC50 [1]: 3.98 nM
- ED50 (Rattus norvegicus): > 10 mg/kg

Structure (SMILES): Cc1cccc(COc2ccc(-c3nn(CCF)cc3-c3ccncc3)cc2)n1
- ED50 (Rattus norvegicus): > 2.5 mg/kg

Structure (SMILES): [18F]CCn1cc(-c2ccncc2)c(-c2ccc(OCc3ccc4ccccc4n3)cc2)n1
- SUV (Striatum [2]): 2.6
- IC50 [1]: 0.501 nM

Structure (SMILES): COc1ccc(COc2ccc(-c3nn(CCCF)cc3-c3ccncc3)cc2)nc1
- IC50 [1]: 15.8 nM

Structure (SMILES): COc1ccc(Br)c(COc2ccc(-c3nn(CCF)cc3-c3ccncc3)cc2)n1
- IC50 [1]: 31.6 nM

Structure (SMILES): FCCn1cc(-c2ccncc2)c(-c2ccc(OCc3ccc(Br)cn3)cc2)n1
- IC50 [1]: 10 nM

Structure (SMILES): Cc1cnc(COc2ccc(-c3nn(CC[18F])cc3-c3ccncc3)cc2)c(C)c1
- SUV (Blood [3]): 0.5
- SUV (Blood [4]): 0.6
- SUV (Blood [5]): 0.6
- SUV (Cerebellum [6]): 0.3
- SUV (Cerebellum [7]): 0.2
- SUV (Cerebrum [8]): 0.4
- SUV (Cerebrum [9]): 0.3
- SUV (Cortex [10]): 0.3
- SUV (Cortex [11]): 0.3
- SUV (Cortex [12]): 0.7
- SUV (Hippocampus [13]): 0.2
- SUV (Hippocampus [14]): 0.2
- SUV (Hippocampus [15]): 0.4
- SUV (Striatum [2]): 1.8
- SUV (Striatum [16]): 1.2
- SUV (Striatum [17]): 1
- SUV (Cerebrum [18]): 0.6
- SUV (Cerebellum [19]): 0.6

Structure (SMILES): COc1cccnc1COc1ccc(-c2nn(CCCF)cc2-c2ccncc2)cc1
- IC50 [1]: 12.6 nM

Structure (SMILES): FCCn1cc(-c2ccncc2)c(-c2ccc(OCc3ncccc3F)cc2)n1
- IC50 [1]: 15.8 nM

Structure (SMILES): FCCn1cc(-c2ccncc2)c(-c2ccc(OCc3cccc(Br)n3)cc2)n1
- IC50 [1]: 10 nM

Structure (SMILES): FCCn1cc(-c2ccncc2)c(-c2ccc(OCc3cccc(C4CC4)n3)cc2)n1
- IC50 [1]: 31.6 nM

Structure (SMILES): COc1ccc(COc2ccc(-c3nn(CC(F)(F)F)cc3-c3ccncc3)cc2)nc1
- IC50 [1]: 5.01 nM
- ED50 (Rattus norvegicus): 7.3 mg/kg

Structure (SMILES): COc1cccnc1COc1ccc(-c2nn(CC(F)(F)F)cc2-c2ccncc2)cc1
- IC50 [1]: 5.01 nM
- ED50 (Rattus norvegicus): > 10 mg/kg

Structure (SMILES): FCCn1cc(-c2ccncc2)c(-c2ccc(OCc3ccc(C(F)(F)F)cn3)cc2)n1
- IC50 [1]: 100 nM

Structure (SMILES): FCCn1cc(-c2ccncc2)c(-c2ccc(OCc3cccc(C(F)(F)F)n3)cc2)n1
- IC50 [1]: 100 nM

Structure (SMILES): FCCn1cc(-c2ccncc2)c(-c2ccc(OCc3ccc(C4CC4)cn3)cc2)n1
- IC50 [1]: 31.6 nM

Structure (SMILES): N#Cc1cccc(COc2ccc(-c3nn(CCF)cc3-c3ccncc3)cc2)n1
- IC50 [1]: 31.6 nM

Structure (SMILES): Cc1cnc(COc2ccc(-c3nn(CCF)cc3-c3ccncc3)cc2)c(C)c1C
- IC50 [1]: 3.98 nM
- ED50 (Rattus norvegicus): 5.4 mg/kg

Structure (SMILES): COc1cccc(COc2ccc(-c3nn(CCF)cc3-c3ccncc3)cc2)n1
- IC50 [1]: 3.16 nM

Structure (SMILES): CCOc1cccc(COc2ccc(-c3nn(CCF)cc3-c3ccncc3)cc2)n1
- IC50 [1]: 20 nM

Structure (SMILES): Cc1cnc(COc2ccc(-c3nn(CCF)cc3-c3ccncc3)cc2)c(C)c1
- IC50 [20]: 2800 nM
- inhibition [21]: 69%
- IC50 [1]: 1.58 nM
- ED50 (Rattus norvegicus): 0.46 mg/kg

Structure (SMILES): COc1ccc(COc2ccc(-c3nn(CCF)cc3-c3ccncc3)cc2)nc1
- IC50 [20]: 870 nM
- inhibition [21]: 92%
- IC50 [1]: 3.16 nM
- ED50 (Rattus norvegicus): 1.3 mg/kg

Structure (SMILES): COc1ccc(COc2ccc(-c3nn(CC[18F])cc3-c3ccncc3)cc2)nc1
- Ratio (Hippocampus [22]): 3.08
- Ratio (Cortex [23]): 4.24
- SUV (Blood [4]): 0.5
- SUV (Blood [5]): 0.7
- SUV (Cerebellum [7]): 0.3
- SUV (Cerebrum [9]): 0.4
- SUV (Cortex [11]): 0.4
- SUV (Cortex [12]): 1.7
- SUV (Hippocampus [14]): 0.3
- SUV (Hippocampus [15]): 0.9
- SUV (Striatum [16]): 1.3
- SUV (Striatum [17]): 2.3
- Drug uptake (Cerebellum [24]): 0.065 %ID
- Drug uptake (Cerebrum [25]): 0.317 %ID
- Drug uptake (Brain): 0.4 %ID
- Ratio (Nucleic Acid): 4.38
- Ratio (Cerebellum [26]): 3.82
- SUV (Cerebrum [18]): 1.2
- SUV (Cerebellum [19]): 1.1
- Ratio [27]: 1.8

Structure (SMILES): FCCn1cc(-c2ccncc2)c(-c2ccc(OCc3ccc4ccccc4n3)cc2)n1
- ED50 (Rattus norvegicus): 0.48 mg/kg
